Source: PubChem BioAssay (The Scripps Research Institute Molecular Screening Center)
OX1R antag-1: OX1R (human) antagonism. OX1R-expressing cells, FRET antagonist read-out. O43613. inhibition, % at 6.6 µM. 1.8% of 330,000 active; in the data active means inhibition mostly above about 38%, no sharp cut-off; inactive means mostly below about 40%;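 further: 0% = agonist challenge alone and 100% = reference antagonist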
Target sequence (O43613 whole entry, looked up): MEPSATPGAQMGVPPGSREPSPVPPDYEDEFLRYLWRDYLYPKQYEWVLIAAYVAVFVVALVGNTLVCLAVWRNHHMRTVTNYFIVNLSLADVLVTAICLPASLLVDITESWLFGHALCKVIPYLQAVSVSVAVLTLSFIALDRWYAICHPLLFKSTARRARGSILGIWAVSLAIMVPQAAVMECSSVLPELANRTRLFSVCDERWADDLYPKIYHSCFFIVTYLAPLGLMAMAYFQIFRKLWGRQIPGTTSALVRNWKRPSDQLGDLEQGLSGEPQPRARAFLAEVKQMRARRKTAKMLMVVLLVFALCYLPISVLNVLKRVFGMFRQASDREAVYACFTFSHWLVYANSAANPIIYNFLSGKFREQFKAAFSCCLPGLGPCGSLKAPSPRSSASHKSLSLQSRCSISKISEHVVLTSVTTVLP
CHO parental Ca: counter-screen for OX1R antagonists: effect in parental CHO cells; parental CHO-K1, ATP-induced calcium, Fluo-8 fluorescence; inhibition, % at 5.6 µM; 0.63% of 330,000 active; AID 463079;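 active means inhibition above that plate's mean sample inhibition plus 3 SD, cut at about 26% in these data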;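 further: 0% = ATP-challenged DMSO wells and 100% = DMSO wells without ATP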
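Assay system: parental CHO cells; Read-out basis: percent inhibition of ATP-evoked calcium rise, normalized to controls; Benchmarks: ATP and no-ATP DMSO wells; Compound dosing: single nominal dose of 5.6 µM per compound; Signal: Fluo-8 calcium dye fluorescence; Also added: ATP as calcium-mobilizing challenge; Repeats: singlicate.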
GPR7 antag: antagonists of human GPR7 (neuropeptides B/W receptor 1). GPR7-expressing cells, fluorescence antagonist assay. P48145. 1.1% of 290,000 active. inhibition, % at 4.4 µM; in the data active means inhibition above about 16%, passing the limit was not always enough;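 further: cells stimulated with the agonist NPW; 0% = agonist with vehicle and 100% = vehicle without agonist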
TAAR1 antag: human TAAR1 antagonism; Q96RJ0; CHO RD-HGA16 TAAR1, Fluo-8 calcium fluorescence, antagonist; inhibition, % at 3 µM; 1.5% of 360,000 active;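 active means inhibition above a per-plate cutoff, the mean inhibition of test compounds on that plate plus 3 SD, cut at about 49% in these data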;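 further: 0% = DMSO plus EC80 beta-PEA response and 100% = DMSO alone without agonist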
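Material: RD-HGA16 CHO cells with stable hTAAR1 and Gα16; Dosing: single nominal final test compound concentration of 3 µM; Schedule: seeding 17-24 h prior, 75-min 37 °C, 30-min RT dye loading; Detection: kinetic Fluo-8 calcium fluorescence measurement; Measure: % inhibition from peak post-agonist over basal fluorescence ratio; Benchmarks: vehicle and agonist controls.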
TAAR1 agonist: agonists of human TAAR1; Q96RJ0; CHO RD-HGA16 TAAR1, Fluo-8 calcium fluorescence; vehicle wells 0%, saturating PEA agonist 100%; activation, % at 3 µM; 0.99% of 360,000 active; AID 624467;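 active means activation above the mean activation of all test compounds in the run plus 3 SD, cut at about 38% in these data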
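Test system: RD-HGA16 (CHO) cells co-expressing Gα16 and hTAAR1 | Doses: Single dose, 3 µM | Schedule: 17-24 h seeding, 75 min 37 °C dye, 30 min RT | Evaluation: % activation from peak over basal fluorescence ratio, DMSO-to-PEA scaled | Technique: Kinetic Fluo-8 calcium fluorescence | Benchmarks: Low control DMSO, high control PEA (EC100)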
OX1R antag-2: human HCRTR1 antagonism | CHO/OX1R cells, Fluo-8 calcium fluorescence, orexin A | inhibition, % at 5 µM | 0.43% of 330,000 active | AID 434989;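 active means inhibition above its plate's threshold, mean inhibition of all tested compounds on the plate plus 3 SD, cut at about 37% in these data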;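 further: 0% = orexin A challenge wells and 100% = SB-334867-A antagonist wells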
* marks the source's active call; other numbers are inactive results; . = no result given. Only some compounds are listed: those with a hit (about 4.6% of all), similar ones and a draw of the others.

SMILES	OX1R antag-1	CHO parental Ca	GPR7 antag	TAAR1 antag	TAAR1 agonist	OX1R antag-2
O=C(c1ccccc1)N1N=C(c2cccs2)CC1c1ccccc1O (configuration not stated)	8	-4	-13	-10	4	-29
CC(C)=CC(=O)NCCc1ccccc1	6	-17	-10	14	42*	7
CCOc1ccc(NCc2cccn2-c2nnc(N3CCC(C(=O)NCCCN4C(C)CCCC4C)CC3)s2)cc1 (configuration not stated)	5	-14	0	-20	-1	-18
O=C(CCC(=O)c1ccc(Oc2ccccc2)cc1)Nc1cccc(Cl)c1Cl	16	-15	-5	3	14	-11
O=C(COC(=O)CSc1ccccc1)NNC(=O)c1ccc([N+](=O)[O-])cc1	47	-5	-8	-2	0	-10
Cc1ccc([N+](=O)[O-])c(C)[n+]1C	18	-2	-2	7	3	-7
Cc1ccc(SCC(=O)N(Cc2nc(-c3ccccc3)no2)C(C)C)cc1	63	46*	11	21	6	35
O=C(NCCc1ccccc1)c1nc(CS(=O)(=O)c2ccc(Cl)cc2)no1	0	-20	8	7	5	-23
O=[n+]1c2c(n([O-])c3cc(F)c(N4CCCC4)cc31)CCCC2	52*	5	-6	8	20	0
O=C(COC(=O)c1cc(=O)[nH]c2ccccc12)NCc1cccs1	25	-11	-2	-15	1	-6
CS(=O)(=O)N(CC(=O)N1CCN(Cc2ccccc2)CC1)Cc1ccccc1	9	2	16*	-3	3	-4
CCOc1ccc(S(=O)(=O)N2CCc3ccccc3C2)cc1	11	18	20*	20	0	-6
O=C(NNc1nc(=O)c2cccnc2s1)c1ccccc1O	18	-9	-4	9	2	-17
COc1cccc(/C=N/NC(=O)c2cc3c(OC)ccc(OC)c3[nH]2)c1O	48*	-1	7	20	11	-2
Fc1cc(F)c2nc(Nc3nc4cc5c(cc4s3)OCO5)sc2c1	13	-8	-6	61*	3	-9
CCC(C(=O)Nc1ccncc1)c1ccccc1 (configuration not stated)	16	-2	-11	-2	6	2
c1ccc(CCCCN2C(Nc3ccccc3)=NC[C@@H]2Cc2ccccc2)cc1	35	-14	.	22	37	-8
Nc1ccc(-c2c3ccc(=O)cc-3oc3cc(O)ccc23)c(C(=O)O)c1	63*	58*	.	.	.	87*
CC(C)(C)NC(=O)NC(=O)CN1CCN(S(=O)(=O)c2ccc3c(c2)OCCO3)CC1	16	-9	4	-18	2	-21
O=C(Cc1cccc2ccccc12)Nc1ccc(N2CCOCC2)cc1	26	5	-4	12	39*	-7
CSc1ccccc1NC(=O)c1cc(-c2cccnc2)nc2ccc(Br)cc12	11	-19	-12	50*	4	-8
Cc1c(O)cc2c(c1O)C(=O)CC(c1ccccc1)O2 (configuration not stated)	4	100*	.	8	0	105*
O=C(OCn1ncc(Br)c(Br)c1=O)c1ccccc1Cl	35	-3	20	.	.	2
O=C(NCC1CCCO1)c1c(O)c2c([nH]c1=O)CCCC2 (configuration not stated)	32	8	6	26	3	-17
COc1ccccc1NC(=O)CCCCCN1C(=O)c2cccc([N+](=O)[O-])c2C1=O	29	-12	-21	-15	3	-11
SMILES	OX1R antag-1	CHO parental Ca	GPR7 antag	TAAR1 antag	TAAR1 agonist	OX1R antag-2
C1=C(CCNc2ncnc3c2[nH]c2ccccc23)CCCC1	46	69*	41*	41	16	16
Cn1c(=O)c2c(-c3ccccc3)n(-c3ccccc3O)cc2n(C)c1=O	9	-4	-10	6	9	-18
C=CC[C@H](CC(=O)N(CCO)Cc1ccccc1)C(=O)N[C@@H](C)COC(=O)[C@@H](CC=C)Cc1ccc(F)cc1	25	-17	.	54*	20	3
COc1cc2ccccc2cc1C(=O)Nc1nccs1	64*	-22	1	40	6	-9
CCCCNC(=O)c1[nH]c(C)c(C(C)=O)c1C	14	-2	-6	12	2	-4
COc1ccccc1N1CC(C(=O)NC2CCCCCC2)CC1=O (configuration not stated)	-1	-16	.	3	1	-43
O=C(COC(=O)Cn1cnc2ccccc2c1=O)Nc1ccc(Cl)c(C(F)(F)F)c1	0	-19	-4	8	27	-24
COc1ccc(NC(=O)c2oc3ccccc3c2C)c(OC)c1	53*	-21	0	-11	10	2
CN(CC(=O)Nc1cccc(F)c1)C(=O)c1ccccc1OCC(=O)Nc1cccc(C(F)(F)F)c1	17	-20	.	82*	19	-2
CNC(=O)c1[nH]cnc1C(=O)N[C@@H](Cc1ccccc1)C(=O)OCc1ccccc1	22	-1	-16	59*	13	-28
CC(=O)C(=Nc1ccccc1Cl)NNc1ccc(Cl)cc1	77*	-3	-7	8	5	-17
O=S(=O)(c1cc(-c2nc3ccccc3s2)ccc1Cl)N1CCOCC1	.	.	23*	.	.	.
COc1ccc(-c2nc3ccc(C)cn3c2NCc2ccc3c(c2)OCO3)cc1	27	-21	1	32	6	-43
COc1cc(CCc2ccccc2)c(C(=O)O)c(O)c1CC=C(C)C	.	.	.	26	-3	.
Cc1ccc(S(=O)(=O)N2C[C@H]3[C@H]4C(=O)N(c5ccccc5)C(=O)[C@H]4C[C@H](OC(=O)NCc4ccccc4)[C@@]3(O)C2)cc1	.	.	.	23	2	.
Cc1cccc(NC(=O)c2ccccc2O)c1C	20	-3	12	8	6	-3
Cc1cc(CN2C(=O)c3ccccc3C2=O)on1	4	-13	-20	-4	13	-9
Cc1cc(C)cc(NC(=O)c2ccc(CSc3nnnn3C)cc2)c1	49*	-9	0	66*	20	7
